Results from different studies.
Target: Serine/threonine-protein kinase 32A (STK32A, Homo sapiens, UniProt Q8WU08)

SMILES | test | setting | quantity | result
Cc1c(C(=O)O)cc(-c2ccc(C3CCNCC3)cc2)c2ccc(-c3ccc(C(F)(F)F)cc3)cc12 | binding, competition with immobilised ligand | 1 µM | remaining binding | 89%
CN1CCC2(CC1)NC(=O)c1c(c3ccc(Cl)c(Cl)c3n1C)C2C#N (racemic) | thermal stability, DSF | 10 µM | ΔTm | -0.4 °C
COc1cc(Cl)c(C(=O)N[C@@H](CN[C@H]2CC[C@@H](N)CC2)Cc2ccc(C#N)cc2)cc1-c1ccc(CN[C@H](C)c2ccc(C)cc2)o1 | enzyme activity, inhibitor | 1 µM | remaining activity | 97%
Cc1ccc(C(=O)Nc2ccc(CN3CCN(C)CC3)c(C(F)(F)F)c2)cc1C#Cc1cnc2cccnn12 | cell-free assay | 23.5 nM | remaining signal | 90%
Cn1c2c(c3ccc(Cl)c(Cl)c31)C(C#N)C1(CCCCC1)NC2=O (racemic) | thermal stability, DSF | 10 µM | ΔTm | 0.2 °C
O=C(NC[C@@H]1[C@H]2CN(C(=O)OCc3cc(C(F)(F)F)cc(C(F)(F)F)c3)C[C@@H]12)c1ccc2[nH]nnc2c1 | cell-free assay, competition with immobilised ligand | 1 µM | remaining binding | 72%
CN(C)c1nccc(-c2cnc3ncccn23)n1 | binding | 1 µM | remaining binding | 47%
CN1CC(Oc2cnc(C#N)cc2-c2ccn3nc(NC(=O)C4CC4)cc3c2)C1 | enzyme activity, inhibitor | 1 µM | inhibition | 3%
Cn1c2c(Cl)c(Cl)ccc2c2cc(N)[nH]c(=O)c21 | thermal stability, DSF | 10 µM | ΔTm | -0.3 °C
Nc1ncnc2occ(-c3ccc(NC(=O)Nc4cc(C(F)(F)F)ccc4F)cc3)c12 | cell-free assay | 20 µM | remaining signal | 3.2%
